The entries come from a sample that favours hits as a whole.
XBP1 UPR activ – activators of adaptive XBP1 UPR arm, primary screen, cell-based, CHO-XBP1 luciferase reporter, luminescence, uHTS | IRE1-XBP1 UPR activation; percent of tunicamycin response, DMSO as zero | activation, % at 20 µM | hit rate 0.33% among 330,000;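 active = versus positive control, 20 µM dose yields 30% or more activation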
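Material: CHO-XBP1 cells stably carrying IRE1-XBP1-driven luciferase reporter | Medium: F12 with 10% serum | Compound dosing: 20 µM single concentration, DMSO 1% | Incubation: Overnight seeding at 37 °C, 6 h compound treatment at 37 °C | Detection: Steady-Glo luminescence read | Read-out basis: % activation of reporter signal versus tunicamycin and DMSO controls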
697 NFkB inh – inhibitors of PMA/ionomycin-induced NF-kB reporter, 697 cells, primary screen, B-cell NF-kB inhibitor project, cell-based, luminescence, uHTS; 697 B-cell NF-kB luciferase reporter, 16 h; inhibition, % at 4 µM; hit rate 0.33% among 330,000; AID 435022, 2010; in the data active = inhibition above about 35%
CHOP UPR activ – activators of apoptotic CHOP UPR arm, primary screen, cell-based, CHO-CHOP luciferase reporter, luminescence, uHTS. UPR activation; percent of tunicamycin response over DMSO baseline. activation, % at 10 µM. hit rate 0.34% among 330,000. AID 449763, 2010;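 active = at 10 µM dose, activation of 40% or more, normalized to positive control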
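Assay system: CHO-CHOP cells, stable luciferase reporter of PERK-eIF2a-CHOP signalling / Buffer or medium: F12 plus 10% serum / Compound dosing: one dose, 10 µM in 0.5% DMSO / Times: 6 h compound treatment, 37 °C / Technique: luciferase luminescence / Read-out: % reporter activation, DMSO baseline versus tunicamycin full activation / Benchmarks: tunicamycin and DMSO controls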
CHOP inh – inhibitors of CHOP promoter induction, primary screen, cell-based, unfolded protein response, luciferase reporter; CHO-K1 CHOP-promoter luciferase, tunicamycin-induced, 15-18 h; inhibition, % at 10 µM; hit rate 3.8% among 220,000; AID 2732, 2010;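 active = compounds that reduced the stress-induced luciferase reporter signal by more than about 70% of percent inhibition, limit read from the data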
Jurkat NFkB inh – inhibitors of induced NF-kB luciferase reporter, primary screen, TCR NF-kB activation inhibitor project, cell-based, luminescence, uHTS. hit rate 0.53% among 330,000. AID 435003, 2010. inhibition, % at 4 µM. Jurkat, PMA/ionomycin-induced NF-kB luciferase reporter; in the data active = inhibition above about 50%
XBP1 UPR conf – IRE1-XBP1 UPR arm activators, confirmation, cell-based, CHO-XBP1 luciferase reporter, luminescence, single concentration | shares compounds with XBP1 UPR activ | AID 485299, 2010 | activation, % at 20 µM | hit rate 63% among 1,000;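 active = reporter signal at least 30% of the positive control's activation in two or more of four replicate wells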
Hits are given with their value.

Results for CC12CCC(C(=O)N3CCC(Cc4ccccc4)CC3)(C(=O)C1=O)C2(C)C (configuration not stated) ?
XBP1 UPR activ: inactive; 697 NFkB inh: inactive; CHOP UPR activ: inactive; CHOP inh: inactive; Jurkat NFkB inh: inactive

What do the screens show for `Cc1cc(NC(=O)CSc2nc3sc(C)c(C)c3c(=O)n2C2CCCC2)no1`?
XBP1 UPR activ: 57.6; 697 NFkB inh: inactive; CHOP UPR activ: inactive; CHOP inh: 86.5; Jurkat NFkB inh: inactive; XBP1 UPR conf: 54.3

Results for O=C(Nc1cccnc1)c1sc(Nc2ccccc2F)nc1-c1ccccc1 ?
XBP1 UPR activ: 37.5; 697 NFkB inh: inactive; CHOP UPR activ: inactive; CHOP inh: inactive; Jurkat NFkB inh: inactive; XBP1 UPR conf: inactive

What do the screens show for `CCOC(=O)c1c(NC(=O)CSc2nnc3c(n2)[nH]c2ccc(F)cc23)sc(C(C)=O)c1C`?
XBP1 UPR activ: 62.0; 697 NFkB inh: inactive; CHOP UPR activ: inactive; CHOP inh: inactive; Jurkat NFkB inh: inactive; XBP1 UPR conf: 50.6

Results for CCOc1ccc(-n2nc3ccc(N)cc3n2)cc1 ?
XBP1 UPR activ: inactive; 697 NFkB inh: inactive; CHOP UPR activ: inactive; Jurkat NFkB inh: inactive

What do the screens show for `CCc1ccc2[nH]c3nc(SCc4nnc(-c5ccc(C)cc5)o4)nnc3c2c1`?
XBP1 UPR activ: 94.8; 697 NFkB inh: inactive; CHOP UPR activ: inactive; CHOP inh: inactive; Jurkat NFkB inh: inactive; XBP1 UPR conf: 93.1

Results for Cc1ccc(-c2cc(C(F)F)nc3sc4c(=O)[nH]cnc4c23)cc1 ?
XBP1 UPR activ: 44; 697 NFkB inh: inactive; CHOP UPR activ: inactive; Jurkat NFkB inh: inactive; XBP1 UPR conf: inactive

How did Cc1ccccc1CC1(CO)CCCN(C(=O)c2ccc3ncccc3c2)C1 (configuration not stated) do in these assays?
XBP1 UPR activ: inactive; 697 NFkB inh: inactive; CHOP UPR activ: inactive; CHOP inh: inactive; Jurkat NFkB inh: inactive

Results for CCc1ccc2[nH]c3nc(SCC(=O)NNC(=O)c4ccc(C(C)(C)C)cc4)nnc3c2c1 ?
XBP1 UPR activ: 59.5; 697 NFkB inh: inactive; CHOP UPR activ: inactive; CHOP inh: 88.8; Jurkat NFkB inh: inactive; XBP1 UPR conf: 42.4

What do the screens show for `CC(=O)NC(CC(=O)N1CCCC1)c1ccccc1` (configuration not stated)?
XBP1 UPR activ: inactive; 697 NFkB inh: inactive; CHOP UPR activ: inactive; Jurkat NFkB inh: inactive

What do the screens show for `COc1ccc(NC(=O)CSc2nc3n[nH]c(C)c3c(=N)n2-c2ccc(Cl)c(C)c2)cc1OC`?
XBP1 UPR activ: 34.4; 697 NFkB inh: inactive; CHOP UPR activ: inactive; Jurkat NFkB inh: inactive; XBP1 UPR conf: inactive

How did O=C(Nc1ccc2nn(-c3ccccc3)nc2c1)c1ccc(Br)o1 do in these assays?
XBP1 UPR activ: 35; 697 NFkB inh: inactive; CHOP UPR activ: inactive; CHOP inh: 73; Jurkat NFkB inh: inactive; XBP1 UPR conf: inactive

Results for COc1ccc(CNC(=O)c2ccc(-c3ccccc3)cc2)cc1 ?
XBP1 UPR activ: inactive; 697 NFkB inh: inactive; CHOP UPR activ: inactive; CHOP inh: inactive; Jurkat NFkB inh: inactive

How did COc1cccc(/C=N/Nc2ccc([N+](=O)[O-])cn2)c1O do in these assays?
XBP1 UPR activ: 64.8; 697 NFkB inh: inactive; CHOP UPR activ: inactive; Jurkat NFkB inh: inactive; XBP1 UPR conf: 63.5

How did CN(C)c1ccc(/C=C/c2cc[n+](C)cc2)cc1 do in these assays?
XBP1 UPR activ: inactive; 697 NFkB inh: inactive; CHOP UPR activ: inactive; CHOP inh: inactive; Jurkat NFkB inh: inactive

How did Cc1c(S(=O)(=O)N2CCN(c3ccc(F)cc3)CC2)c(=O)n(C)c(=O)n1C do in these assays?
XBP1 UPR activ: inactive; 697 NFkB inh: inactive; CHOP UPR activ: inactive; Jurkat NFkB inh: inactive

High-throughput results deposited in PubChem by several laboratories.
